Among the data in ChEMBL document CHEMBL1158416, “Synthesis of yashabushidiol and its analogues and their cytotoxic activity against cancer cell lines” (Bioorg Med Chem Lett, 2009) are IC50 values, retold here.

In brackets after ≈: the same amount, converted by molar mass.

Type in all cases: functional, cell-based
One assay concerns THP-1. Put plainly: Antiproliferative activity against human THP1 cells after 48 hrs by MTT assay. The following applies: THP-1, 48 h. In short, it runs like this: (§1)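 Cells in exponential growth exposed to a range of test concentrations for 48 h; growth inhibition read by MTT. IC50 taken as the concentration giving a 50% fall in cell number relative to untreated control cultures, derived by regression analysis.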
(In general: Formazan colour is commonly taken as a measure of viable cells.)

For the next assay, the system named is U-937. The assay can be described thus: Antiproliferative activity against human U937 cells after 48 hrs by MTT assay. The following applies: U-937, 48 h. Put shortly: as §1
The next assay relates to A-375. The assay can be described thus: Antiproliferative activity against human A375 cells after 48 hrs by MTT assay. The following applies: A-375, 48 h. Put shortly:
as §1

Regarding `COc1cc(CC[C@H](O)C[C@@H](O)CCc2ccccc2)ccc1O`, the IC50 in the assay on THP-1 turned out to be 42.7 µg/mL (≈ 129 µM); with U-937 it was 27.7 µg/mL (≈ 83.7 µM); with A-375, 69.1 µg/mL (≈ 209 µM).

Consider `O[C@H](CCc1ccccc1)C[C@@H](O)CCc1ccccc1`, for which the IC50 in the assay on THP-1 worked out at 40.5 µg/mL (≈ 142 µM); in the assay on U-937, 188 µg/mL (≈ 660 µM); in the assay with A-375, 164 µg/mL (≈ 578 µM).

Turning to `Oc1ccc(CC[C@H](O)C[C@@H](O)CCc2ccccc2)cc1`, the IC50 amounted to 12.8 µg/mL (≈ 42.7 µM) in the assay on THP-1, 31.1 µg/mL (≈ 103 µM) with U-937 and 56.3 µg/mL (≈ 187 µM) in the assay with A-375.

Take `O[C@@H](CCc1ccccc1)C[C@@H](O)CCc1ccccc1`: the results for the IC50 in the assay with THP-1, in the assay on U-937 and in the assay with A-375 were 99.8 µg/mL (≈ 351 µM), 128 µg/mL (≈ 451 µM) and 148 µg/mL (≈ 520 µM), respectively.

For the molecule `Oc1ccc(CC[C@@H](O)C[C@@H](O)CCc2ccccc2)cc1`, the IC50 in the assay on THP-1 came out at 12.6 µg/mL (≈ 42 µM); in the assay with U-937, 33 µg/mL (≈ 110 µM); in the assay with A-375 it was 57.8 µg/mL (≈ 192 µM).

Consider `COc1cc(CC[C@@H](O)C[C@@H](O)CCc2ccccc2)ccc1O`, for which the figures for the IC50 in the assay with THP-1, in the assay on U-937 and in the assay on A-375 were 72.2 µg/mL (≈ 219 µM), 32.7 µg/mL (≈ 98.9 µM) and 75.2 µg/mL (≈ 228 µM), respectively.

The IC50 is the point on the concentration scale where inhibition reaches its midpoint. High values mean a need for much substance, low ones inhibition by little substance.
